An excerpt weighted towards active compounds, which were near 1.3% of everything screened.
FN deposit inh: inhibitors of fibronectin matrix deposition, primary screen, AH1F cells, Alexa488-fibronectin fluorescence, plate reader | AH1F fibroblasts, overnight | inhibition, % at 12.6 µM | 350,000 compounds, 0.086% hits | AID 743247, 2014;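 active means mean inhibition across replicates of 30% or more, regardless of how many single replicates reach that level; inconclusive means mean under 30% yet at least half of replicates reach 30%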;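 further: positive control wells lacked labelled fibronectin entirely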
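test system = AH1F fibroblasts assembling fluorescent fibronectin matrix | quantity = 10000 AH1F cells per well | buffer or medium = DMEM plus 2% serum, read in PBS | doses = single dose, pinned | incubation = 1 h cell attachment, overnight exposure to compound and label | detection = fluorescence at 485 nm excitation, 525 nm emission | read-out basis = inhibition from reduced deposited-fibronectin fluorescence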
ERp5 inh: inhibitors of ERp5-driven insulin aggregation, primary screen, biochemical, turbidity, absorbance 650 nm, single point; 90 min; inhibition, % at 9.99 µM; 350,000 compounds, 0.05% hits; AID 651711, 2012;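 active means mean replicate inhibition above about 25%, with every replicate also reaching it, limit read from the data, passing the limit was not always enough; inconclusive means only one of those two criteria met; inactive means neither criterion met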
Target sequence (Q15084 whole entry, looked up): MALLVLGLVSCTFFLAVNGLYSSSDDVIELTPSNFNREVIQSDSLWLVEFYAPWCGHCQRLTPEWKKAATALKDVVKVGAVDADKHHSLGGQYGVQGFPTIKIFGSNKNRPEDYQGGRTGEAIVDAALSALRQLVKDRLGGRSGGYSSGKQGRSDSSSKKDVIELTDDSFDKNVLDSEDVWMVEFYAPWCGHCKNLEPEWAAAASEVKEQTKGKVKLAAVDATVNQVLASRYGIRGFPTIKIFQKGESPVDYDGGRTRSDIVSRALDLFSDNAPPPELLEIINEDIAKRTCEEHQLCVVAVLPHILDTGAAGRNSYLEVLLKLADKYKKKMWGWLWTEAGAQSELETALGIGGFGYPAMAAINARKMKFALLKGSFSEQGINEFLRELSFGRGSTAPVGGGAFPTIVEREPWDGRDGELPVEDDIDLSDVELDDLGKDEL
SIRT5 inh: SIRT5 desuccinylase inhibitors, primary screen, biochemical, fluorescence imaging, single point, set 5; AID 652115, 2013; NAD-dependent protein deacylase sirtuin-5, mitochondrial (Homo sapiens), Q9NXA8; Purified SirT5, succinyl-peptide AMC, trypsin-coupled fluorescence; 330,000 compounds, 1.1% hits; inhibition, % at 15 µM; in the data active means inhibition above about 15%; inconclusive means no clear call, values can overlap the other calls
MLL AF4-AF9 inh: inhibitors of AF4 peptide binding to AF9, primary screen, biochemical, AlphaScreen, biotin-AF4 peptide, FLAG-AF9, single point; Protein AF-9 (Homo sapiens), P42568; inhibition, % at 10 µM; 350,000 compounds, 0.47% hits;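 active means every replicate reaching a set inhibition limit, whatever the replicate mean, cut at about 25% in these data; inconclusive means mean inhibition reaches that limit but some replicates miss it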;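 further: 0% = plate neutral control median and 100% = total signal loss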
PDI inh: inhibitors of human PDI, primary screen, biochemical, turbidity, single point, plate reader | Protein disulfide-isomerase (Homo sapiens), P07237 | PDI insulin aggregation turbidity, A650, 90 min | inhibition, % at 10 µM | 350,000 compounds, 0.052% hits | AID 588391, 2011;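 active means mean inhibition across replicates of 30% or more, whatever share of single replicates reach that level; inconclusive means mean inhibition below 30% while every single replicate reaches 30%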
An asterisk follows results filed as active; u = inconclusive; x = not tested or not shown; ! = repeats disagree.

SMILES	FN deposit inh	ERp5 inh	SIRT5 inh	MLL AF4-AF9 inh	PDI inh
CCN(CC)S(=O)(=O)c1ccc(OC)c(NC(=O)CCS(=O)(=O)Cc2ccccc2)c1	-0.8	5.3	0.5	-0.6	-5.0
CN1c2ccc(C3=CCCCC3)cc2[C@H]2[C@H](CCN2C(=O)C2CCCC2)[C@@H]1CO	-10.4	1.0	1.1	1.9	x
CC1=NN(C(=O)c2cccc(Cn3nc(C)c([N+](=O)[O-])c3C)c2)C(O)(C(F)(F)F)C1 (stereo unspecified)	x	2.8	-2.1	6.7	0.9
COc1cc(/C=C(\C#N)C(=O)N2CCOCC2)cc(Br)c1O	-8.3	7.9	1.3	2.7	2.3
COc1ccc(S(=O)(=O)Nc2ccc3c(c2)C(=O)N([C@@H](C)CO)C[C@H](C)[C@H](CN(C)S(=O)(=O)c2ccccc2)OCCCC[C@@H](C)O3)cc1	x	3.5	15.2*	-1.2	x
C[C@@H]1CN([C@H](C)CO)C(=O)c2cc(NC(=O)c3ccncc3)ccc2O[C@H]1CN(C)S(=O)(=O)c1ccc(F)cc1	7.1	-9.4	-2.3	0.9	x
N=c1c2c(ncn1Cc1ccco1)Oc1cc(O)ccc1C2c1ccccc1 (stereo unspecified)	3.4	-3.2	-4.3	1.9	6.1
COc1cc(-c2cc(=O)c3c(O)c(OC)c(OC)c(OC)c3o2)cc(OC)c1OC	x	4.6	-1.0	0.0	x
C[C@@H]1CN([C@@H](C)CO)C(=O)c2cc(NS(=O)(=O)c3cn(C)cn3)ccc2O[C@@H](C)CCCCO[C@@H]1CN(C)Cc1ccc(C(F)(F)F)cc1	x	-0.9	15.4*	-1.4	x
COc1ccc(S(=O)(=O)Nc2ccc3c(c2)C(=O)N([C@H](C)CO)C[C@@H](C)[C@H](CN(C)S(=O)(=O)c2ccc(C)cc2)OCCCC[C@H](C)O3)cc1	-4.8	0.8	11.5	-1.8	x
CS(=O)(=O)N1[C@H](CO)[C@@H](c2ccccc2)C12CN(Cc1ccccn1)C2	-6.9	-1.1	-4.9	-2.3	x
O=C(NCC(=O)N1CCN(C(c2ccccc2)c2ccccc2)CC1)c1ccccc1Br	6.4	1.3	19.7*	4.8	-2.0
C[C@@H]1CN([C@H](C)CO)C(=O)c2cccc(NC(=O)Nc3ccc(C(F)(F)F)cc3)c2O[C@@H]1CN(C)Cc1ccc(-c2ccccc2)cc1	x	-5.2	102.7*	-0.4	x
C(=N\N1CCN(c2ccccn2)CC1)/c1cccc2ccccc12	2.4	-1.9	-5.8	27.0*	0.3
COc1ccc(S(=O)(=O)N(C)C[C@H]2Oc3ccc(NC(=O)Nc4ccc(F)cc4)cc3C(=O)N([C@H](C)CO)C[C@H]2C)cc1	x	5.0	21.3*	1.2	x
CN(C)C(=O)c1cccc(-c2ccc([C@H]3[C@@H](CO)N4CCCCN(S(C)(=O)=O)C[C@@H]34)cc2)c1	x	0.7	40.8*	-0.7	x
CN(C1=NC(=O)C(CC(=O)Nc2ccc(Br)cc2)S1)c1ccc(O)cc1 (stereo unspecified)	2.6	x	x	x	61.0*
COc1ccc(CN(C)C[C@@H]2Oc3ccc(NC(=O)Nc4cccc5ccccc45)cc3CC(=O)N([C@H](C)CO)C[C@H]2C)cc1	x	-3.3	4.8	-2.1	x
O=[N+]([O-])c1ccccc1/C=C\C=N\N1CCN(c2ccccc2)CC1	2.3	2.1	0.4	42.1*	4.9
O=C(NNC(=S)NC(=O)c1cccs1)c1cccnc1	2.1	-12.8	17.3*	-3.0	-1.3
OC(CNC1CCCc2ccccc21)COc1c(Cl)cccc1Cl (stereo unspecified)	42.0*	4.2	-5.2	3.4	-7.8
O=C(Nc1ccc([N+](=O)[O-])cc1)c1ccccc1F	14.1	4.4	0.9	-3.4	0.5
CCCNC(=O)N1C[C@@H](O)COC[C@@H]2O[C@H](CC(=O)N3CCC(Cc4ccccc4)CC3)CC[C@H]21	-7.3	0.4	22.8*	-1.8	x
COc1ccc(CN(C2CCCC2)S(=O)(=O)c2ccc(-n3cnnn3)cc2)cc1	6.6	x	x	x	6.9
COc1ccc(NC(=O)Nc2ccc3c(c2)C(=O)N([C@@H](C)CO)C[C@@H](C)[C@@H](CN(C)S(=O)(=O)c2ccccc2)OCCCC[C@@H](C)O3)cc1	3.4	2.7	12.8	-2.5	x
SMILES	FN deposit inh	ERp5 inh	SIRT5 inh	MLL AF4-AF9 inh	PDI inh
O=C(O)c1cccc2c1C(=O)c1ccccc1-2	11.8	0.2	-0.3	0.5	3.0
C=CCn1c(SCC(=O)NCCC2=CCCCC2)nc2ccc(Cl)cc2c1=O	8.6	x	x	x	-3.9
CCOc1ccc(NS(=O)(=O)c2cc(NC(=O)CCNC(=O)c3ccco3)ccc2OC)cc1	-2.5	-5.6	-1.8	-2.7	-3.4
CCC(=O)NC[C@H]1[C@@H](c2ccccc2)[C@@H](CO)N1C(=O)C1CCC1	x	-3.5	1.7	-3.4	x
COc1ccc(Cl)cc1C(=O)Nc1cc(=O)n(C)c(=O)n1C	3.2	3.8	-0.5	49.0*	20.2
C/C=C/c1ccc2c(c1)[C@@H]1[C@@H](CCN1C(=O)Cc1cccnc1)[C@@H](CO)N2C	-4.4	-4.4	1.6	-0.4	x
CCN(C[C@@H]1[C@@H](c2ccccc2)[C@@H](CO)N1C(=O)C1CC1)C(=O)NC1CCCC1	x	-3.8	-4.0	-1.9	x
CC(=O)Nc1ccc2c(c1)C(=O)N(C)[C@H]1CC[C@@H](CC(=O)NCC3CC3)O[C@@H]1CO2	-23.2	7.5	x	-1.7	x
Cc1ccc(S(=O)(=O)N2CCC(C(=O)OCC(=O)Nc3cc(S(C)(=O)=O)ccc3Cl)CC2)cc1C	x	1.0	-1.9	-3.1	15.7
Cc1cccc(-c2ccc3c(c2)[C@@H]2C[C@H]4[C@@H](CN2CC3)[C@H](C)ON4C)c1	4.1	0.6	-2.1	x	x
C[C@@H]1CN([C@H](C)CO)C(=O)c2ccccc2-c2ccccc2CO[C@H]1CN(C)S(=O)(=O)c1cccs1	4.5	2.1	18.1*	4.3	x
O=C(CSc1nc2ccccc2s1)N/N=C/c1ccccc1C(=O)O	5.1	-1.9	-11.6	-0.8	1.5
CN1CCN(CCCNCc2cn(CCC#N)c3ccccc23)CC1	-9.6	2.2	-4.6	25.0*	0.0
CC1Cc2ccccc2N1C(=O)c1cnc2ccccn2c1=O (stereo unspecified)	-10.2	x	x	x	-14.9
O=C(NCc1ccccc1)C1=C[C@@H](c2ccc(C(F)(F)F)cc2)C[C@@H](OCCCCO)O1	-0.5	3.7	-2.0	-2.5	0.8
Cc1cccc(NS(=O)(=O)c2ccc(S(=O)(=O)N3CCCC3)cc2)c1	0.2	1.6	-12.2	-0.5	-2.6
CNCc1cc(Br)c(OCC(=O)Nc2ccccc2OC)c(OC)c1	7.1	3.9	24.3*	4.8	13.5
CN1CCC(=NNC(=O)COc2ccc(Cl)cc2)CC1	6.1	7.9	20.8*	-0.5	-1.6
O=C(NNC(=O)c1cccs1)c1ccccc1	2.5	2.2	2.6	-8.6	-1.4
CN1C(=O)c2cc(NC(=O)Nc3ccc(F)cc3)ccc2OC[C@@H]2O[C@@H](CC(=O)NC3CCC3)CC[C@H]21	-1.9	5.5	8.1	0.3	x
CCN(c1ccccc1)c1ncnc2c1cnn2-c1ccccc1	1.1	-3.2	-2.6	28.3*	-9.9
